Data set [1] relates to dengue virus type 2. In words: Antiviral activity against DENV2 16681 infected in African green monkey Vero E6 cells assessed as inhibitory rate of NS4B positive cells at 10 uM measured after 96 hrs incubation by DAPI staining based immunofluorescence method. Type of data set: functional. The settings on record: Dengue virus, 16681, Vero C1008, 96 h. In outline: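 Vero E6 cells in DMEM infected with DENV2 strain 16681 at MOI 0.01, treated at once with compound (0, 0.1, 1, 10 μM), 96 h. Immunofluorescence with anti-NS4B antibody and DAPI counterstain. Infectivity taken as NS4B-positive cells over DAPI-stained total cells. Inhibitory rate = (1 − NS4B-positive % treated infected / NS4B-positive % mock-treated infected) × 100.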

Data set [2] deals with dengue virus type 2. In words: Antiviral activity against DENV2 16681 infected in African green monkey Vero E6 cells assessed as reduction in virus induced cytopathic effect at 10 uM measured after 96 hrs by reverse phase contrast microscopy. Format: functional, organism-based. The following applies: Vero C1008. In outline: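 Vero E6 cells in supporting DMEM infected with DENV2 strain 16681 (MOI 0.01), then treated immediately with compound at 10 μM. After 96 h incubation, cytopathic effect photographed by reverse phase-contrast microscopy and scored semi-quantitatively (−, +, ++, +++) against infected controls.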

Data set [3] concerns dengue virus type 2. In words: Antiviral activity against DENV2 16681 infected in African green monkey Vero E6 cells assessed as reduction in virus induced cytopathic effect measured after 96 hrs by reverse phase contrast microscopy. Type of data set: functional, organism-based. The settings on record: Vero C1008. The essentials: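 Vero E6 cells in DMEM infected with DENV2 16681 at MOI 0.01, compound added immediately (screen at 10 μM, then 0, 0.1, 1, 10 μM). Photographed 96 h post infection by phase-contrast microscopy. CPE reduction scored qualitatively (−, +, ++, +++).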
On the technique in general: Protection from cytopathic effect is a common read-out in antiviral testing.

Data set [4] in a line: Therapeutic index, ratio of CC50 for African green monkey Vero E6 cells to IC50 for DENV2 16681 infected in African green monkey Vero E6 cells. Type of data set: toxicity, Vero C1008. The settings on record: read-out: Ratio CC50/IC50. The essentials: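 TI = CC50/IC50. CC50 comes from the Vero E6 MTT survival test. IC50 comes from the NS4B-positive cell fraction by immunofluorescence in DENV2 16681-infected Vero E6 cells (MOI 0.01, 96 h, 0–10 μM).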

In data set [5] the test system is dengue virus type 2. In words: Antiviral activity against DENV2 16681 infected in African green monkey Vero E6 cells assessed as inhibitory rate of NS4B positive cells measured after 96 hrs incubation by DAPI staining based immunofluorescence method. The settings on record: for IC50: Dengue virus, 16681, Vero C1008, 96 h; for inhibition: Vero C1008. Type of data set: functional, organism-based. In outline: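 Vero E6 cells in DMEM, infected with DENV2 strain 16681 at MOI 0.01 and treated with compound (0, 0.1, 1, 10 μM; single 10 μM for screening). After 96 h, immunofluorescence with anti-NS4B antibody and DAPI nuclear counterstain. Infectivity = NS4B-positive cells / DAPI-stained cells. Inhibitory rate = (1 − NS4B-positive % treated / NS4B-positive % mock-treated infected) × 100. IC50 derived from NS4B-positive percentages across concentrations.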

In a further data set the test system is Vero C1008. In words: Cytotoxicity against African green monkey Vero E6 cells assessed as reduction in survival rate measured after 48 hrs by MTT assay. The following applies: chlorocebus sabaeus, vero c1008, 48 h. Format: cell-based. The essentials:
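MTT viability test on Vero E6 cells in DMEM over a range of compound concentrations. CC50 calculated from survival of treated cells relative to mock cells.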
Background: Tetrazolium dyes change colour on reduction, which living cells bring about.

Activity calls are given as the source filed them. The rule behind the calls is not given here.

For orientation: inhibition means the drop in the measured response relative to a control, in per cent. With `COC(=O)C[C@H](NC(=O)[C@H]1O[C@@H](O[C@H]2[C@@H](O[C@H]3CC[C@]4(C)[C@H]5C(=O)C=C6[C@@H]7C[C@@](C)(C(=O)O)CC[C@]7(C)CC[C@@]6(C)[C@]5(C)CC[C@H]4C3(C)C)O[C@H](C(=O)N[C@@H](CC(=O)OC)C(=O)OC)[C@@H](O)[C@@H]2O)[C@H](O)[C@@H](O)[C@@H]1O)C(=O)O`, the inhibition at 10 µM with dengue virus type 2 [1] worked out at 35.8%. The inhibition result in the data set on dengue virus type 2 [2] was “Active”.
For the compound `COC(=O)CC[C@H](NC(=O)[C@H]1O[C@@H](O[C@H]2[C@@H](O[C@H]3CC[C@]4(C)[C@H]5C(=O)C=C6[C@@H]7C[C@@](C)(C(=O)N[C@@H](CCC(=O)OC)C(=O)OC)CC[C@]7(C)CC[C@@]6(C)[C@]5(C)CC[C@H]4C3(C)C)O[C@H](C(=O)N[C@@H](CCC(=O)OC)C(=O)OC)[C@@H](O)[C@@H]2O)[C@H](O)[C@@H](O)[C@@H]1O)C(=O)OC`, the inhibition result with dengue virus type 2 [2] was “inactive”.
Still for that read-out and setting: the value for `COC(=O)[C@@H](Cc1ccccc1)NC(=O)[C@H]1O[C@@H](O[C@H]2[C@@H](O[C@H]3CC[C@]4(C)[C@H]5C(=O)C=C6[C@@H]7C[C@@](C)(C(=O)N[C@H](Cc8ccccc8)C(=O)OC)CC[C@]7(C)CC[C@@]6(C)[C@]5(C)CC[C@H]4C3(C)C)O[C@H](C(=O)N[C@H](Cc3ccccc3)C(=O)OC)[C@@H](O)[C@@H]2O)[C@H](O)[C@@H](O)[C@@H]1O` was “inactive”.
As usually defined, the IC50 is the concentration that inhibits the measured activity by half. For orientation: CC50 means the concentration giving 50% cytotoxicity. For the compound `COC(=O)CCCCCCCCCCNC(=O)[C@H]1O[C@@H](O[C@H]2[C@@H](O[C@H]3CC[C@]4(C)[C@H]5C(=O)C=C6[C@@H]7C[C@@](C)(C(=O)O)CC[C@]7(C)CC[C@@]6(C)[C@]5(C)CC[C@H]4C3(C)C)O[C@H](C(=O)NCCCCCCCCCCC(=O)OC)[C@@H](O)[C@@H]2O)[C@H](O)[C@@H](O)[C@@H]1O`, the inhibition at 10 µM in the data set on dengue virus type 2 [1] is 79.5%. Further, in the data set with dengue virus type 2 [3], the inhibition entry was “Dose-dependent effect”. In addition, the inhibition entry in the data set with dengue virus type 2 [2] is “Active”. For the same compound, the selectivity ratio in data set [4] was > 80. In the data set on dengue virus type 2 [5], the IC50 was found to be 1.2 µM and the inhibition result was “Dose-dependent effect”. Moreover, the CC50 in the data set with Vero C1008 was > 100 µM.
As to `COC(=O)[C@@]1(C)CC[C@]2(C)CC[C@]3(C)C(=CC(=O)[C@@H]4[C@@]5(C)CC[C@H](O[C@H]6O[C@H](C(=O)NN)[C@@H](O)[C@H](O)[C@H]6O[C@@H]6O[C@H](C(=O)NN)[C@@H](O)[C@H](O)[C@H]6O)C(C)(C)[C@@H]5CC[C@]43C)[C@@H]2C1`, the inhibition entry with dengue virus type 2 [2] was “inactive”.
As for `COC(=O)[C@@H](CC(C)C)NC(=O)[C@H]1O[C@@H](O[C@H]2[C@@H](O[C@H]3CC[C@]4(C)[C@H]5C(=O)C=C6[C@@H]7C[C@@](C)(C(=O)N[C@H](CC(C)C)C(=O)OC)CC[C@]7(C)CC[C@@]6(C)[C@]5(C)CC[C@H]4C3(C)C)O[C@H](C(=O)N[C@H](CC(C)C)C(=O)OC)[C@@H](O)[C@@H]2O)[C@H](O)[C@@H](O)[C@@H]1O`, the inhibition at 10 µM in the data set with dengue virus type 2 [1] stood at 53.1%. In the data set with dengue virus type 2 [2], the inhibition result is “Active”.
For `COC(=O)[C@H](CC(C)C)NC(=O)[C@H]1O[C@@H](O[C@H]2[C@@H](O[C@H]3CC[C@]4(C)[C@H]5C(=O)C=C6[C@@H]7C[C@@](C)(C(=O)N[C@@H](CC(C)C)C(=O)OC)CC[C@]7(C)CC[C@@]6(C)[C@]5(C)CC[C@H]4C3(C)C)O[C@H](C(=O)N[C@@H](CC(C)C)C(=O)OC)[C@@H](O)[C@@H]2O)[C@H](O)[C@@H](O)[C@@H]1O`, in the data set on dengue virus type 2 [2], the inhibition entry is “inactive”.
For the compound `COC(=O)[C@@H](NC(=O)[C@H]1O[C@@H](O[C@H]2[C@@H](O[C@H]3CC[C@]4(C)[C@H]5C(=O)C=C6[C@@H]7C[C@@](C)(C(=O)N[C@H](C(=O)OC)C(C)C)CC[C@]7(C)CC[C@@]6(C)[C@]5(C)CC[C@H]4C3(C)C)O[C@H](C(=O)N[C@H](C(=O)OC)C(C)C)[C@@H](O)[C@@H]2O)[C@H](O)[C@@H](O)[C@@H]1O)C(C)C`, the inhibition result with dengue virus type 2 [2] is “inactive”.
Consider `CC[C@H](C)[C@H](NC(=O)[C@H]1O[C@@H](O[C@H]2[C@@H](O[C@H]3CC[C@]4(C)[C@H]5C(=O)C=C6[C@@H]7C[C@@](C)(C(=O)N[C@H](C(=O)OC)[C@@H](C)CC)CC[C@]7(C)CC[C@@]6(C)[C@]5(C)CC[C@H]4C3(C)C)O[C@H](C(=O)N[C@H](C(=O)OC)[C@@H](C)CC)[C@@H](O)[C@@H]2O)[C@H](O)[C@@H](O)[C@@H]1O)C(=O)OC`, for which, in the data set with dengue virus type 2 [2], the inhibition result was “inactive”.
On the same count and under the same terms, the value for `COC(=O)[C@@]1(C)CC[C@]2(C)CC[C@]3(C)C(=CC(=O)[C@@H]4[C@@]5(C)CC[C@H](O[C@H]6O[C@H](C(=O)N/N=C/c7ccc(N(C)C)cc7)[C@@H](O)[C@H](O)[C@H]6O[C@@H]6O[C@H](C(=O)N/N=C/c7ccc(N(C)C)cc7)[C@@H](O)[C@H](O)[C@H]6O)C(C)(C)[C@@H]5CC[C@]43C)[C@@H]2C1` was “inactive”; that for `COC(=O)[C@H](Cc1ccccc1)NC(=O)[C@H]1O[C@@H](O[C@H]2[C@@H](O[C@H]3CC[C@]4(C)[C@H]5C(=O)C=C6[C@@H]7C[C@@](C)(C(=O)N[C@@H](Cc8ccccc8)C(=O)OC)CC[C@]7(C)CC[C@@]6(C)[C@]5(C)CC[C@H]4C3(C)C)O[C@H](C(=O)N[C@@H](Cc3ccccc3)C(=O)OC)[C@@H](O)[C@@H]2O)[C@H](O)[C@@H](O)[C@@H]1O` was “inactive”; that for `CC1(C)[C@@H](O[C@H]2O[C@H](C(=O)N[C@@H](Cc3ccccc3)C(=O)O)[C@@H](O)[C@H](O)[C@H]2O[C@@H]2O[C@H](C(=O)N[C@@H](Cc3ccccc3)C(=O)O)[C@@H](O)[C@H](O)[C@H]2O)CC[C@]2(C)[C@H]3C(=O)C=C4[C@@H]5C[C@@](C)(C(=O)N[C@@H](Cc6ccccc6)C(=O)O)CC[C@]5(C)CC[C@@]4(C)[C@]3(C)CC[C@@H]12` was “inactive”.
The same measure, in the same setting: the value for `COC(=O)[C@@]1(C)CC[C@]2(C)CC[C@]3(C)C(=CC(=O)[C@@H]4[C@@]5(C)CC[C@H](O[C@H]6O[C@H](C(=O)N/N=C/c7ccncc7)[C@@H](O)[C@H](O)[C@H]6O[C@@H]6O[C@H](C(=O)N/N=C/c7ccncc7)[C@@H](O)[C@H](O)[C@H]6O)C(C)(C)[C@@H]5CC[C@]43C)[C@@H]2C1` was “inactive”.
On to `CC1(C)[C@@H](O[C@H]2O[C@H](C(=O)O)[C@@H](O)[C@H](O)[C@H]2O[C@@H]2O[C@H](C(=O)O)[C@@H](O)[C@H](O)[C@H]2O)CC[C@]2(C)[C@H]3C(=O)C=C4[C@@H]5C[C@@](C)(C(=O)O)CC[C@]5(C)CC[C@@]4(C)[C@]3(C)CC[C@@H]12` [GLYCYRRHIZIN], for which the inhibition at 10 µM with dengue virus type 2 [1] was determined as 70.5%. Besides, the inhibition result with dengue virus type 2 [3] was “Dose-dependent effect”. Further, the inhibition entry in the data set with dengue virus type 2 [2] is “Active”. Further, the selectivity ratio in data set [4] was > 12.3. Besides, in the data set on dengue virus type 2 [5], the IC50 worked out at 8.1 µM and the inhibition result is “Dose-dependent effect”. Further, in the data set on Vero C1008, the 50% cytotoxic concentration (CC50) was > 100 µM.
In the case of `COC(=O)[C@@H](Cc1c[nH]c2ccccc12)NC(=O)[C@H]1O[C@@H](O[C@H]2[C@@H](O[C@H]3CC[C@]4(C)[C@H]5C(=O)C=C6[C@@H]7C[C@@](C)(C(=O)N[C@H](Cc8c[nH]c9ccccc89)C(=O)OC)CC[C@]7(C)CC[C@@]6(C)[C@]5(C)CC[C@H]4C3(C)C)O[C@H](C(=O)N[C@H](Cc3c[nH]c4ccccc34)C(=O)OC)[C@@H](O)[C@@H]2O)[C@H](O)[C@@H](O)[C@@H]1O`, in the data set on dengue virus type 2 [2], the inhibition entry is “inactive”.
`COC(=O)[C@H](Cc1ccc(O)cc1)NC(=O)[C@H]1O[C@@H](O[C@H]2[C@@H](O[C@H]3CC[C@]4(C)[C@H]5C(=O)C=C6[C@@H]7C[C@@](C)(C(=O)N[C@@H](Cc8ccc(O)cc8)C(=O)OC)CC[C@]7(C)CC[C@@]6(C)[C@]5(C)CC[C@H]4C3(C)C)O[C@H](C(=O)N[C@@H](Cc3ccc(O)cc3)C(=O)OC)[C@@H](O)[C@@H]2O)[C@H](O)[C@@H](O)[C@@H]1O`: the inhibition result with dengue virus type 2 [2] was “inactive”.
With `COC(=O)[C@@]1(C)CC[C@]2(C)CC[C@]3(C)C(=CC(=O)[C@@H]4[C@@]5(C)CC[C@H](O[C@H]6O[C@H](C(=O)N/N=C/c7ccc(O)cc7)[C@@H](O)[C@H](O)[C@H]6O[C@@H]6O[C@H](C(=O)N/N=C/c7ccc(O)cc7)[C@@H](O)[C@H](O)[C@H]6O)C(C)(C)[C@@H]5CC[C@]43C)[C@@H]2C1`, the inhibition at 10 µM with dengue virus type 2 [1] is 32.5%. The inhibition entry with dengue virus type 2 [2] is “Active”.

These data come from ChEMBL document CHEMBL4396972, “Glycyrrhizic acid derivatives as Dengue virus inhibitors” (Bioorg Med Chem Lett, 2019).
